In ChEMBL document CHEMBL2177069, “Novel peptidomimetic compounds containing redox active chalcogens and quinones as potential anticancer agents” (Eur J Med Chem, 2012):
pIC50: −log10 of the molar value.

Experiments:
RXF 393 = experiment: Cytotoxicity against human RXF393 cells; type: functional
Saccharomyces cerevisiae [1] = experiment: Growth inhibition of PST2-deficient Saccharomyces cerevisiae YDR032C mutant at 20 ug/disc 24 to 48 hrs by agar diffusion assay; type: functional; details: read-out: DIZ
Procedure, shortened: (§1)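 S. cerevisiae deletion mutants or wild type grown on YPD, seeded into liquid agar medium at an optical density of 0.1. 6 mm paper discs soaked with methanolic compound solution were placed on the plates and incubated at 30 °C. Growth was checked after 1 and 2 days, and the inhibition zone diameter was recorded in mm.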

OVCAR-3 = experiment: Cytotoxicity against human OVCAR3 cells; type: functional
TK-10 = experiment: Cytotoxicity against human TK10 cells; type: functional
SW-620 = experiment: Cytotoxicity against human SW620 cells; type: functional
NCI-H460 = experiment: Cytotoxicity against human NCI-H460 cells; type: functional
SN12C = experiment: Cytotoxicity against human SN12C cells; type: functional
A-431 = experiment: Cytotoxicity against human A431 cells after 24 hrs by MTT assay; type: functional, cell-based; details: A-431, 24 h
Procedure, shortened: (§2)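 MTT assay. Cells were seeded at 50,000 cells/mL in medium with 10% fetal calf serum and grown for two days at 37 °C, 10% CO2. Serial dilutions of compound were then added for 24 h. MTT was added (final 0.5 mg/mL) for 2 h, and the formazan was pelleted, washed, dissolved in isopropanol with 0.4% HCl and read at 590 nm. IC50 is the concentration giving 50% of untreated-control absorbance, taken from dose-response curves; mean of two parallel experiments.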

U-251 = experiment: Cytotoxicity against human U251 cells; type: functional
HOP-92 = experiment: Cytotoxicity against human HOP92 cells; type: functional
SF-539 = experiment: Cytotoxicity against human SF539 cells; type: functional
MCF7 = experiment: Cytotoxicity against human MCF7 cells after 24 hrs by MTT assay; type: functional, cell-based; details: MCF7, 24 h; procedure, shortened: as §2
UO-31 = experiment: Cytotoxicity against human UO31 cells; type: functional
BT-549 = experiment: Cytotoxicity against human BT549 cells; type: functional
Saccharomyces cerevisiae [2] = experiment: Growth inhibition of GTT2-deficient Saccharomyces cerevisiae YLL060C mutant at 20 ug/disc after 24 to 48 hrs by agar diffusion assay; type: functional; details: read-out: DIZ; procedure, shortened: as §1
SK-MEL-5 = experiment: Cytotoxicity against human SK-MEL-5 cells; type: functional
NCI-H23 = experiment: Cytotoxicity against human NCI-H23 cells; type: functional
LOX IMVI = experiment: Cytotoxicity against human LOXIMVI cells; type: functional
COLO 205 = experiment: Cytotoxicity against human COLO205 cells; type: functional
Hs-578T = experiment: Cytotoxicity against human Hs578T cells; type: functional
MDA-MB-468 = experiment: Cytotoxicity against human MDA-MB-468 cells; type: functional
A498 = experiment: Cytotoxicity against human A498 cells after 24 hrs by MTT assay; type: functional, cell-based; details: A498, 24 h; procedure, shortened: as §2
HT-29 = experiment: Cytotoxicity against human HT-29 cells; type: functional
SNB-75 = experiment: Cytotoxicity against human SNB75 cells; type: functional
HL-60 = experiment: Cytotoxicity against human HL60 cells; type: functional
OVCAR-5 = experiment: Cytotoxicity against human OVCAR5 cells; type: functional
HOP-62 = experiment: Cytotoxicity against human HOP62 cells; type: functional
SF-295 = experiment: Cytotoxicity against human SF295 cells; type: functional
RPMI-8226 = experiment: Cytotoxicity against human RPMI8226 cells; type: functional
M14 = experiment: Cytotoxicity against human M14 cells; type: functional
A549 = experiment: Cytotoxicity against human A549 cells; type: functional
HUVEC = experiment: Cytotoxicity against human HUVEC cells after 24 hrs by MTT assay; type: cell-based; procedure, shortened: as §2
NCI-H322M = experiment: Cytotoxicity against human NCI-H322M cells; type: functional
MDA-MB-435 = experiment: Cytotoxicity against human MDA-MB-435 cells; type: functional
SK-MEL-28 = experiment: Cytotoxicity against human SK-MEL-28 cells; type: functional
PC-3 = experiment: Cytotoxicity against human PC3 cells; type: functional
T47D = experiment: Cytotoxicity against human T47D cells; type: functional
UACC-62 = experiment: Cytotoxicity against human UACC62 cells; type: functional
HCT-116 = experiment: Cytotoxicity against human HCT116 cells; type: functional
HCC 2998 = experiment: Cytotoxicity against human HCC2998 cells; type: functional
HCT-15 = experiment: Cytotoxicity against human HCT15 cells; type: functional

CC1=C(SCCC(=O)OC(C[Se]C2=C(C)C(=O)c3ccccc3C2=O)C(=O)NCCCCCC(=O)OCc2ccccc2)C(=O)c2ccccc2C1=O (stereo unspecified)
GI50 (RXF 393): 14.8 µM | LC50 (RXF 393): 53.7 µM | TGI (RXF 393; read-out: pTGI (converted)): 28.2 µM | zone of inhibition at 20 µg/disc (Saccharomyces cerevisiae [1]): 11 mm | GI50 (OVCAR-3): 5.01 µM | LC50 (OVCAR-3): 42.7 µM | TGI (OVCAR-3; read-out: pTGI (converted)): 18.2 µM | GI50 (TK-10): 13.8 µM | LC50 (TK-10): 53.7 µM | TGI (TK-10; read-out: pTGI (converted)): 26.9 µM | GI50 (SW-620): 2.45 µM | LC50 (SW-620): 36.3 µM | TGI (SW-620; read-out: pTGI (converted)): 9.33 µM | GI50 (NCI-H460): 1.91 µM | LC50 (NCI-H460): 14.1 µM | TGI (NCI-H460; read-out: pTGI (converted)): 4.57 µM | GI50 (SN12C): 4.68 µM | LC50 (SN12C): 57.5 µM | TGI (SN12C; read-out: pTGI (converted)): 16.6 µM | pIC50 (A-431): 5.22 | GI50 (U-251): 4.07 µM | LC50 (U-251): 46.8 µM | TGI (U-251; read-out: pTGI (converted)): 13.5 µM | GI50 (HOP-92): 2.69 µM | LC50 (50% lethal concentration) (HOP-92): 30.9 µM | TGI (HOP-92; read-out: pTGI (converted)): 7.94 µM | GI50 (SF-539): 4.47 µM | LC50 (SF-539): 43.7 µM | TGI (SF-539; read-out: pTGI (converted)): 15.5 µM | pIC50 (MCF7): 5.00 | GI50 (UO-31): 2.51 µM | LC50 (UO-31): 50.1 µM | TGI (UO-31; read-out: pTGI (converted)): 15.1 µM | GI50 (BT-549): 3.8 µM | LC50 (BT-549): 36.3 µM | TGI (BT-549; read-out: pTGI (converted)): 12.9 µM | zone of inhibition at 20 µg/disc (Saccharomyces cerevisiae [2]): 12 mm | GI50 (SK-MEL-5): 3.8 µM | LC50 (SK-MEL-5): 39.8 µM | TGI (SK-MEL-5; read-out: pTGI (converted)): 14.8 µM | GI50 (NCI-H23): 2.75 µM | LC50 (NCI-H23): 52.5 µM | TGI (NCI-H23; read-out: pTGI (converted)): 7.76 µM | GI50 (LOX IMVI): 2.75 µM | LC50 (LOX IMVI): 69.2 µM | TGI (LOX IMVI; read-out: pTGI (converted)): 11.5 µM | GI50 (COLO 205): 7.94 µM | CC50 (COLO 205; read-out: pLC50 (the source's name) (converted)): 56.2 µM | TGI (COLO 205; read-out: pTGI (converted)): 22.4 µM | GI50 (Hs-578T): 7.59 µM | LC50 (Hs-578T): > 100 µM | TGI (Hs-578T; read-out: pTGI (converted)): > 100 µM | GI50 (MDA-MB-468): 3.02 µM | LC50 (MDA-MB-468): 37.2 µM | TGI (MDA-MB-468; read-out: pTGI (converted)): 8.51 µM | pIC50 (A498): 5.30 | GI50 (HT-29): 3.55 µM | LC50 (HT-29): 83.2 µM | TGI (HT-29; read-out: pTGI (converted)): 20.9 µM | GI50 (SNB-75): 11.5 µM | LC50 (SNB-75): 49 µM | TGI (SNB-75; read-out: pTGI (converted)): 24 µM | GI50 (HL-60): 3.09 µM | LC50 (HL-60): > 100 µM | TGI (HL-60; read-out: pTGI (converted)): 8.51 µM | GI50 (OVCAR-5): 5.01 µM | LC50 (OVCAR-5): 61.7 µM | TGI (OVCAR-5; read-out: pTGI (converted)): 18.6 µM | GI50 (HOP-62): 3.8 µM | LC50 (HOP-62): 39.8 µM | TGI (HOP-62; read-out: pTGI (converted)): 14.5 µM | GI50 (SF-295): 2.51 µM | LC50 (SF-295): 97.7 µM | TGI (SF-295; read-out: pTGI (converted)): 8.71 µM | GI50 (RPMI-8226): 2.63 µM | LC50 (RPMI-8226): > 100 µM | TGI (RPMI-8226; read-out: pTGI (converted)): 7.76 µM | GI50 (M14): 2 µM | LC50 (M14): 8.91 µM | TGI (M14; read-out: pTGI (converted)): 4.27 µM | GI50 (A549): 3.98 µM | LC50 (A549): > 100 µM | TGI (A549; read-out: pTGI (converted)): 11.5 µM | pIC50 (HUVEC): 5.15 | GI50 (NCI-H322M): 3.8 µM | LC50 (NCI-H322M): 66.1 µM | TGI (NCI-H322M; read-out: pTGI (converted)): 17.4 µM | GI50 (MDA-MB-435): 2.14 µM | LC50 (MDA-MB-435): 49 µM | TGI (MDA-MB-435; read-out: pTGI (converted)): 12.9 µM | GI50 (SK-MEL-28): 11.7 µM | LC50 (SK-MEL-28): 51.3 µM | TGI (SK-MEL-28; read-out: pTGI (converted)): 24.5 µM | GI50 (PC-3): 2.57 µM | LC50 (PC-3): 55 µM | TGI (PC-3; read-out: pTGI (converted)): 9.12 µM | GI50 (T47D): 17.8 µM | LC50 (T47D): > 100 µM | TGI (T47D; read-out: pTGI (converted)): 51.3 µM | GI50 (UACC-62): 8.13 µM | LC50 (UACC-62): 46.8 µM | TGI (UACC-62; read-out: pTGI (converted)): 20.9 µM | GI50 (HCT-116): 2 µM | LC50 (HCT-116): 11.7 µM | TGI (HCT-116; read-out: pTGI (converted)): 4.57 µM | GI50 (HCC 2998): 6.46 µM | LC50 (HCC 2998): 46.8 µM | TGI (HCC 2998; read-out: pTGI (converted)): 18.6 µM | GI50 (HCT-15): 6.61 µM | LC50 (HCT-15): 58.9 µM | TGI (HCT-15; read-out: pTGI (converted)): 21.4 µM
